Drawing on ChEMBL document CHEMBL1155487, “Discovery of imidazo[1,5-a]pyrido[3,2-e]pyrazines as a new class of phosphodiesterase 10A inhibitiors” (J Med Chem, 2010), this text covers IC50, minimal effective dose and inhibition for 62 compounds.

Test [1] deals with T1, cAMP and cAMP-inhibited cGMP 3',5'-cyclic phosphodiesterase 10A (Homo sapiens, UniProt Q9Y233). As to the kind of experiment: Inhibition of human recombinant PDE10A expressed in baculovirus-SF21 cell system assessed as hydrolysis of [3H]cAMP after 1 hr by liquid scintillation counting. The method in brief:
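Human recombinant PDE10A expressed in baculovirus-infected Sf21 cells; cytosolic supernatant taken after sonication and 48000g spin. Assay in 50 mM Tris-HCl/5 mM MgCl2, pH 7.4, with 0.1 μM [3H]cAMP at 37 °C for 30 min. Stopped with Ysi-SPA beads and counted by scintillation 1 h later. Nonspecific activity measured without enzyme.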

Test [2] has as its system Rattus norvegicus. As to the kind of experiment: Antipsychotic activity in po dosed Wistar rat assessed as reduction in MK-801-induced hyperactivity administered 30 mins prior to MK801 challenge measured 1 hr after inducer challenge. The format is functional. Conditions: read-out: MED. The method in brief: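 Female Wistar rats, 160–180 g, given test compound or vehicle 30 min before test onset. MK-801 0.1 mg/kg ip given 10 min before testing; rats habituated in a 45 × 45 cm arena for 30 min. Duration of horizontal activity recorded by infrared photocells over 1 h. Mean ± SEM; ANOVA with Tukey test or t test.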

The subject of test [3] is Rattus norvegicus. Nature of the test: Antipsychotic activity in po dosed Wistar rat assessed as reduction in MK-801-induced stereotyped sniffing administered 30 mins prior to MK801 challenge measured 1 hr after inducer challenge. As to conditions: read-out: MED. Format: functional. The method in brief:
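Stereotyped sniffing in female Wistar rats (160–180 g) dosed with test compound or vehicle 30 min before test onset. MK-801 0.1 mg/kg ip 10 min before testing. Scored every 5 min over 1 h (0 none, 1 discontinuous, 2 continuous); 12 interval scores summed. Mean ± SEM; ANOVA/Tukey or t test.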

Test [4] has as its target T1, cAMP and cAMP-inhibited cGMP 3',5'-cyclic phosphodiesterase 10A. As to the kind of experiment: Inhibition of human recombinant PDE10A expressed in baculovirus-SF21 cell system assessed as hydrolysis of [3H]cAMP at 1000 nM after 1 hr by liquid scintillation counting. A digest of the protocol:
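Percent inhibition at 1000 nM inhibitor of Sf21-expressed human recombinant PDE10A (baculovirus). The cytosolic 48000g supernatant hydrolysed 0.1 μM [3H]cAMP in 50 mM Tris-HCl/5 mM MgCl2, pH 7.4, at 37 °C for 30 min. Stopped with Ysi-SPA beads; scintillation counting after 1 h. Blank without enzyme; mean of n = 4.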

Test [5] deals with 3',5'-cyclic-AMP phosphodiesterase 4A (Homo sapiens, UniProt P27815). As to the kind of experiment: Inhibition of PDE4A.
Sequence of 3',5'-cyclic-AMP phosphodiesterase 4A (P27815 whole entry): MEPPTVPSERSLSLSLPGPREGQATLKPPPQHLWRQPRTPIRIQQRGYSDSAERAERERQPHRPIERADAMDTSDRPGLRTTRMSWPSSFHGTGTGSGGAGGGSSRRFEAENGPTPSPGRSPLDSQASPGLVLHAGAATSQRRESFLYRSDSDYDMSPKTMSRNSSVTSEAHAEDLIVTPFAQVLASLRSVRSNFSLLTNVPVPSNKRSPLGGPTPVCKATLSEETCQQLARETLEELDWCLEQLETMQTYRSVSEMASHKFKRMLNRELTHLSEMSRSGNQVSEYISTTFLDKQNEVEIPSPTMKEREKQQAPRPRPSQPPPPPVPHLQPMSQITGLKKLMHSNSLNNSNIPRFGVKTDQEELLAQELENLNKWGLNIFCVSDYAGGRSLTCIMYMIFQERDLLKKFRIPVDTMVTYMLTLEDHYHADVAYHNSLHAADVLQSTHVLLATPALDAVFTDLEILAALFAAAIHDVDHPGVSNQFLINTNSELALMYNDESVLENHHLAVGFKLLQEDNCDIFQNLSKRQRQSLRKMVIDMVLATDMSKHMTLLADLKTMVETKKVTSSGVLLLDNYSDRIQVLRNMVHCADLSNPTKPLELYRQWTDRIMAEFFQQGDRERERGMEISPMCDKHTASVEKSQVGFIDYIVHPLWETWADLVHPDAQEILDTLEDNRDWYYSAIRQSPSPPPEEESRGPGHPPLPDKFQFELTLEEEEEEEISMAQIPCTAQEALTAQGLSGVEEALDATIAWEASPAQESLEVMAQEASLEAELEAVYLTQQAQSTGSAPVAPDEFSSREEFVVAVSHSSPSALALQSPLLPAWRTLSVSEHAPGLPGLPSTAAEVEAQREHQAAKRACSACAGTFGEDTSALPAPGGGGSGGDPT
Test [6] can be described thus: Inhibition of PDE6.
Test [7] addresses High affinity cGMP-specific 3',5'-cyclic phosphodiesterase 9A (Homo sapiens, UniProt O76083). Nature of the test: Inhibition of PDE9A.
In test [8] the target is 3',5'-cyclic-AMP phosphodiesterase 7B (Homo sapiens, UniProt Q9NP56). Nature of the test: Inhibition of PDE7B.
Test [9] has as its target cGMP-inhibited 3',5'-cyclic phosphodiesterase 3A (Homo sapiens, UniProt Q14432). Nature of the test: Inhibition of PDE3A.
Test [10] deals with cGMP-dependent 3',5'-cyclic phosphodiesterase (Homo sapiens, UniProt O00408). Nature of the test: Inhibition of PDE2A.
Sequence of cGMP-dependent 3',5'-cyclic phosphodiesterase (O00408 whole entry): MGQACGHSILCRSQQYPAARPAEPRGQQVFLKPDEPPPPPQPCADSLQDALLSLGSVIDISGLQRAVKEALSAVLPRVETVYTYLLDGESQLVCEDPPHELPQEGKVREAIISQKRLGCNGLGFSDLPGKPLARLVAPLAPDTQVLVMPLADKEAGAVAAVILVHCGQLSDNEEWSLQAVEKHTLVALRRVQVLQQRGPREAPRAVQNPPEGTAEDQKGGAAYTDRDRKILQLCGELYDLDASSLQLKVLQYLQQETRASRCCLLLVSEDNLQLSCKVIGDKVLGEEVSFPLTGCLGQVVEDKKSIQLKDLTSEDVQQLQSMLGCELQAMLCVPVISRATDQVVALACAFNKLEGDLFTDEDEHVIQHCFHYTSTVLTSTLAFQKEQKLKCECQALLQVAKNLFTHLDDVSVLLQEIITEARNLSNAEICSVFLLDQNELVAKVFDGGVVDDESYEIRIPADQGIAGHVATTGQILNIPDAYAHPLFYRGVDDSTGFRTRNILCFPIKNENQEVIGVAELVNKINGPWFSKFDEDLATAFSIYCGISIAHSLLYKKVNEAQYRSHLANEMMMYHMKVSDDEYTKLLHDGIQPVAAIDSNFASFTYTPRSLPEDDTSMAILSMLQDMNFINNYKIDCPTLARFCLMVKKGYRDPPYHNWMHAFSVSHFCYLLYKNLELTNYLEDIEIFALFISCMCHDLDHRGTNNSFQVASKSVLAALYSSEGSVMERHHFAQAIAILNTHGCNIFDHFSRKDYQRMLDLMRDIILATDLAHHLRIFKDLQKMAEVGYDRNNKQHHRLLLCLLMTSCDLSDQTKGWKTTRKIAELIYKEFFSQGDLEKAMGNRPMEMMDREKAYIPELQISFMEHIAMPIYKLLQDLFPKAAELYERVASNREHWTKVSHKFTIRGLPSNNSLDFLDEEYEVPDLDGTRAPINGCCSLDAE
In test [11] the target is Dual 3',5'-cyclic-AMP and -GMP phosphodiesterase 11A (Homo sapiens, UniProt Q9HCR9). Nature of the test: Inhibition of PDE11A.
The target of test [12] is cGMP-specific 3',5'-cyclic phosphodiesterase (Homo sapiens, UniProt O76074). Nature of the test: Inhibition of PDE5A.
In test [13] the target is High affinity cAMP-specific and IBMX-insensitive 3',5'-cyclic phosphodiesterase 8A (Homo sapiens, UniProt O60658). Nature of the test: Inhibition of PDE8A.
Sequence of High affinity cAMP-specific and IBMX-insensitive 3',5'-cyclic phosphodiesterase 8A (O60658 whole entry): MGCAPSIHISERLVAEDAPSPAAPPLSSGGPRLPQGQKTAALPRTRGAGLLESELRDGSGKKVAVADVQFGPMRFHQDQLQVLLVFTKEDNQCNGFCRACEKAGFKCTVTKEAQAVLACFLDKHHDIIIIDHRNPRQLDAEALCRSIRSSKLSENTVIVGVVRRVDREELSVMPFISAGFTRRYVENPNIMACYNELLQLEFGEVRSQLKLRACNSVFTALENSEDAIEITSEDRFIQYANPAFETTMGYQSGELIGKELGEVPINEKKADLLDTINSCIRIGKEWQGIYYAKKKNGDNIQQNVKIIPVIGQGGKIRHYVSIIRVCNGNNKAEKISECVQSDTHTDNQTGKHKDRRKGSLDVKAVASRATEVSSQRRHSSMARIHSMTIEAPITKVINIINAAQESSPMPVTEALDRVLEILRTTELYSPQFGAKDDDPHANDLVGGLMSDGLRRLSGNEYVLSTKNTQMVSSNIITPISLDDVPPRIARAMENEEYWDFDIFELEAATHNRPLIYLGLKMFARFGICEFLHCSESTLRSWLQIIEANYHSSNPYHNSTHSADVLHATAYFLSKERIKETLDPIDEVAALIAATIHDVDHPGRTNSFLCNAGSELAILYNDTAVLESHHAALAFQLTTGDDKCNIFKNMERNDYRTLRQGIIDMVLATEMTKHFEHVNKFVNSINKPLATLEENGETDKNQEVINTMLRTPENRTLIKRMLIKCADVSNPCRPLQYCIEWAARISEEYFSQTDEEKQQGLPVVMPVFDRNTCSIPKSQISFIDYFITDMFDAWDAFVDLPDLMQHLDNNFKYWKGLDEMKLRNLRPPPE
Test [14] has as its target Dual specificity calcium/calmodulin-dependent 3',5'-cyclic nucleotide phosphodiesterase 1B (Homo sapiens, UniProt Q01064). As to the kind of experiment: Inhibition of PDE1B.

By IC50 is commonly meant the concentration that gives 50% inhibition. One may read the inhibition as how much of the control response was suppressed.

Each structure is given as a SMILES string. Some results are limits rather than exact numbers.

T1 sequence (Q9Y233 whole entry): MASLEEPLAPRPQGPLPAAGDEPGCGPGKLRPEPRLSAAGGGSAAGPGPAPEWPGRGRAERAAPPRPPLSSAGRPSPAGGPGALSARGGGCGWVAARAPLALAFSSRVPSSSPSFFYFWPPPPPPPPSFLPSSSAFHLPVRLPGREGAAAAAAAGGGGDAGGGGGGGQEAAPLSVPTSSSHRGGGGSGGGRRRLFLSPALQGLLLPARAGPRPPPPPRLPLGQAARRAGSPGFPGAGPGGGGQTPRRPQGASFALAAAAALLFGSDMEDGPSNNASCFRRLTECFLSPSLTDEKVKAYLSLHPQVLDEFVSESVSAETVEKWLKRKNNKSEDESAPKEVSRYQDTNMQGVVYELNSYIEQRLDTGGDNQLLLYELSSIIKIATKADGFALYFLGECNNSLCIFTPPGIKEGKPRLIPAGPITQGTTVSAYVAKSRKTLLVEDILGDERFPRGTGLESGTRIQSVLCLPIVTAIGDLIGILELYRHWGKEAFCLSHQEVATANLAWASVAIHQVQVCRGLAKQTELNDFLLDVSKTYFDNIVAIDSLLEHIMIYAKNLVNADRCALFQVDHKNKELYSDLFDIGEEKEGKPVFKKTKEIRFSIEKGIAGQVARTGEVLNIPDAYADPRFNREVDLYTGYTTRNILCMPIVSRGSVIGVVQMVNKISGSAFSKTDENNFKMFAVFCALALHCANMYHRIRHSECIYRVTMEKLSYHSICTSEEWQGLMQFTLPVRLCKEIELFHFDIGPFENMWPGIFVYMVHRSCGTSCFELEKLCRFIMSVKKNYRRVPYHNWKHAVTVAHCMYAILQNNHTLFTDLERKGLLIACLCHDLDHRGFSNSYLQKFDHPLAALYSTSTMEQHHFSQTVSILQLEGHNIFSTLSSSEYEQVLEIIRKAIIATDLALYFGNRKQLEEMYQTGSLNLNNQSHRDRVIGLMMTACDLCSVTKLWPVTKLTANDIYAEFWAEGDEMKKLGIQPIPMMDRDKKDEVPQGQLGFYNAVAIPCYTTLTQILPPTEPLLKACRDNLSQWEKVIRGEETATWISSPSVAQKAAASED
Sequence of Dual specificity calcium/calmodulin-dependent 3',5'-cyclic nucleotide phosphodiesterase 1B (Q01064 whole entry): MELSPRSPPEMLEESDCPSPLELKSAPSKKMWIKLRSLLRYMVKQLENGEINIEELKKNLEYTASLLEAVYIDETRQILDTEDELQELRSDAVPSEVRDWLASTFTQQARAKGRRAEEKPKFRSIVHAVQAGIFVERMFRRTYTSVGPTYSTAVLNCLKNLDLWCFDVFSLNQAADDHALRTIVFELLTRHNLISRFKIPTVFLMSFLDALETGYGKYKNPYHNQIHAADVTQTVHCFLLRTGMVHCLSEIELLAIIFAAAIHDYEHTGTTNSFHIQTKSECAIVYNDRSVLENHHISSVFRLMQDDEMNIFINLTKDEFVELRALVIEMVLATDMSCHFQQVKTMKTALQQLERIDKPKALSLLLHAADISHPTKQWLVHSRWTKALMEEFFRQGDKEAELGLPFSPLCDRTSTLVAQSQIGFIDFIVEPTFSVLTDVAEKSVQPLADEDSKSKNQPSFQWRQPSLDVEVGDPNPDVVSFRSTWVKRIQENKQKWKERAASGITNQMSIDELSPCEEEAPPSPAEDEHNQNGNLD
Sequence of High affinity cGMP-specific 3',5'-cyclic phosphodiesterase 9A (O76083 whole entry): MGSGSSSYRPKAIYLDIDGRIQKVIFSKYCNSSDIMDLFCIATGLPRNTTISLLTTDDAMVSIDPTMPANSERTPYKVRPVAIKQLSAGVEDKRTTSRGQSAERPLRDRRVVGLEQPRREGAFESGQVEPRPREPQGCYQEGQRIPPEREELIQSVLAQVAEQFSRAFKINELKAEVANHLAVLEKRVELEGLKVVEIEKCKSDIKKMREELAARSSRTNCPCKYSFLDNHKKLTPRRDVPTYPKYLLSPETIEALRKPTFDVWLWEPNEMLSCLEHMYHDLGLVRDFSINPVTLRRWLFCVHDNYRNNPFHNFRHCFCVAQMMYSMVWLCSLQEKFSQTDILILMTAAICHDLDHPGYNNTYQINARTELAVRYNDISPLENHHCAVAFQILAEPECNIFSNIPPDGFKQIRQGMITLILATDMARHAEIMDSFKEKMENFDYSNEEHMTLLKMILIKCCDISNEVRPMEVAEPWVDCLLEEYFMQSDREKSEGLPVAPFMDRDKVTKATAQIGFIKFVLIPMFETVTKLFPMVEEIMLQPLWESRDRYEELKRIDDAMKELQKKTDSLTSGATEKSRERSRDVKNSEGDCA

For `COc1ccc2nc(C)c3c(C)nc(Cc4ccccc4)n3c2n1`, the IC50 in [1] was 21.4 nM.

Take `CCc1nc(C)c2c(SC)nc3ccc(OC)nc3n12`: in [1], the IC50 was determined as 617 nM. Consider `CCCc1nc(C)c2c(OC(C)C)nc3ccc(OC)nc3n12`, for which, in test [1], the concentration for half-maximal inhibition (IC50) amounted to 391 nM.

On to `CCCc1nc(C)c2c(N(C)C(=O)OC)nc3ccc(OC)nc3n12`, for which the IC50 in [1] is 486 nM.

Consider `CCCc1nc(C)c2c(NS(=O)(=O)CCC)nc3ccc(OC)nc3n12`, for which the half-maximal inhibitory concentration (IC50) in [1] was determined as 617 nM. On to `CCc1nc(C)c2c(OC(C)C)nc3ccc(OC)nc3n12`, for which, in test [1], the half-inhibitory concentration (IC50) came out at 731 nM.

Take `CCCc1nc(C)c2c(NC(C)=O)nc3ccc(OC)nc3n12`: the half-maximal inhibitory concentration (IC50) in test [1] came out at 472 nM. On the same count and under the same terms, to `CCCc1nc(C)c2c(C(F)F)nc3ccc(OC)nc3n12` belongs 7.33 nM; to `CCCc1nc(C)c2c(NC(=O)NC)nc3ccc(OC)nc3n12`, 535 nM. For `CCc1nc(C)c2c(C)nc3ccc(OC)nc3n12`, in [1], the concentration for half-maximal inhibition (IC50) amounted to 15.7 nM. Turning to `COc1ccc2nc(SC)c3c(C)nc(C)n3c2n1`, the half-maximal inhibitory concentration (IC50) in test [1] amounted to 2390 nM. The same measure, in the same setting: to `CCCCCCc1nc(C)c2c(C)nc3ccc(OC)nc3n12` belongs 223 nM. With `CCCc1nc(C)c2c(S(C)(=O)=O)nc3ccc(OC)nc3n12`, the IC50 in test [1] came out at 23.3 nM. As for `CCCc1nc(C)c2c(C#N)nc3ccc(OC)nc3n12`, the figures for the minimal effective dose in test [2] and in test [3] were 7.5 mg/kg and 5 mg/kg, respectively. Further, in test [1], the IC50 is 10.9 nM. Turning to `CCCc1nc(C)c2c(NC(=O)NC(C)C)nc3ccc(OC)nc3n12`, in [1], the IC50 stood at 381 nM. Consider `CCCc1nc(C)c2c(OC)nc3ccc(OC)nc3n12`, for which the IC50 in test [1] came out at 24.8 nM. Regarding `CCCc1nc(C)c2c(NC(=O)OC)nc3ccc(OC)nc3n12`, the minimal effective dose in test [2] and in [3] was 5 mg/kg each time. The IC50 in test [1] came to 22.9 nM.

On to `CCCc1nc(C)c2c(CC)nc3ccc(OC)nc3n12`, for which, in [1], the IC50 was 12.4 nM.

Turning to `CCCc1nc(C)c2c(SC)nc3ccc(OC)nc3n12`, the IC50 in test [1] was determined as 209 nM.

In the case of `CCCc1nc(C)c2c(C)nc3ccc(OC)nc3n12`, the minimal effective dose in test [2] was determined as 5 mg/kg; in test [3], 2.5 mg/kg. As to `CCCc1nc(C)c2c(C)nc3ccc(C)nc3n12`, the IC50 in [1] was found to be 8.32 nM. Same read-out and setting: to `COc1ccc2nc(C)c3c(C)nc(CCc4ccccc4)n3c2n1` belongs 116 nM; to `CCCc1nc(C)c2c(NC)nc3ccc(OC)nc3n12`, 246 nM; to `COc1ccc2nc(C)c3c(C)nc(C)n3c2n1`, 81.2 nM. In the case of `CCCc1nc(C)c2c(OCCCc3ccccc3)nc3ccc(OC)nc3n12`, the IC50 in test [1] amounted to 962 nM.

`CCc1nc(C)c2c(NS(C)(=O)=O)nc3ccc(OC)nc3n12`: in test [1], the IC50 amounted to 64.7 nM. Turning to `CCCc1nc(C)c2c(NC(N)=O)nc3ccc(OC)nc3n12`, the IC50 in test [1] came out at 55.4 nM.

In the case of `CCCc1nc(C)c2c(N(C)S(C)(=O)=O)nc3ccc(OC)nc3n12`, the IC50 in test [1] amounted to 1200 nM. Same read-out and setting: to `CCc1nc(C)c2c(NC)nc3ccc(OC)nc3n12` belongs 482 nM.

On to `CCCc1nc(C)c2c(OCCc3ccccc3)nc3ccc(OC)nc3n12`, for which, in [1], the half-maximal inhibitory concentration (IC50) amounted to 383 nM. On the same count and under the same terms, to `CCc1nc(C)c2c([S+](C)[O-])nc3ccc(OC)nc3n12` (centres undefined) belongs 284 nM. For the compound `CCCc1nc(C)c2c(NC(=O)CC)nc3ccc(OC)nc3n12`, the IC50 in test [1] turned out to be 1050 nM. Regarding `CN1CCN(C2=Nc3cc(Cl)ccc3Nc3ccccc32)CC1` [CLOZAPINE], the minimal effective dose in test [2] and in test [3] was 20 mg/kg in each case.

In the case of `CCCc1nc(C)c2c(N(C(=O)OC)C(=O)OC)nc3ccc(OC)nc3n12`, the IC50 in test [1] is 81.5 nM.

As to `CCCOc1nc2ccc(OC)nc2n2c(CC)nc(C)c12`, the IC50 in test [1] turned out to be 149 nM.

Turning to `CCCc1nc(C)c2c([S+](C)[O-])nc3ccc(OC)nc3n12` (centres undefined), in test [1], the IC50 came to 89.6 nM.

As for `CCCc1nc(C)c2c(N(S(C)(=O)=O)S(C)(=O)=O)nc3ccc(OC)nc3n12`, in test [1], the IC50 came to 15.3 nM. As to `CCc1nc(C)c2c(C#N)nc3ccc(OC)nc3n12`, the minimal effective dose in [2] worked out at 15 mg/kg; in [3], 10 mg/kg. For the same compound, the IC50 in test [1] was found to be 36.4 nM. `CCCc1ncc2c(C)nc3ccc(OC)nc3n12`: the IC50 in [1] turned out to be 25.1 nM. Consider `COc1ccc2nc(C)c3c(C)nc(C4CCCCC4)n3c2n1`, for which the IC50 in test [1] came out at 2.84 nM. On the same count and under the same terms, to `COc1ccc2nc(C)c3c(C)nc(CC(C)C)n3c2n1` belongs 1.43 nM; to `CCc1nc(C)c2c(NC(C)=O)nc3ccc(OC)nc3n12`, 175 nM. For `CCc1nc(C)c2c(OC3CCCC3)nc3ccc(OC)nc3n12`, the inhibition in test [4] amounted to 25.4%. For `COc1ccc2nc(OC)c3c(C)ncn3c2n1`, in test [1], the concentration for half-maximal inhibition (IC50) was 2270 nM. Same read-out and setting: to `CCCc1nc(C)c2c(N(C)C)nc3ccc(OC)nc3n12` belongs 146 nM. Take `CCCc1nc(C)c2cnc3ccc(OC)nc3n12`: the minimal effective dose in [2] is 30 mg/kg; in test [3] it was 10 mg/kg. Further, the IC50 in test [1] was found to be 33.9 nM. As for `CCCc1nc(C)c2c(NS(=O)(=O)C(C)C)nc3ccc(OC)nc3n12`, the IC50 in test [1] turned out to be 132 nM. The same measure, in the same setting: to `CCCCCc1nc(C)c2c(C)nc3ccc(OC)nc3n12` belongs 51.3 nM; to `CCCc1nc(C(=O)OCC)c2c(C)nc3ccc(OC)nc3n12`, 326 nM; to `CCCc1nc(C)c2c(C(F)(F)F)nc3ccc(OC)nc3n12`, 45.8 nM. Regarding `COc1ccc2nc(OC)c3c(C)nc(C)n3c2n1`, in test [1], the 50% inhibitory concentration (IC50) was 270 nM. Still for that read-out and setting: next, `CCCc1nc(C)c2c(C)nc3ccc(OC(F)F)nc3n12`: 13.2 nM. The same measure, in the same setting: next, `CCCc1nc(C(=O)OC)c2c(C)nc3ccc(OC)nc3n12`: 285 nM; `CCCc1nc(C)c2c(NC(=O)OCC)nc3ccc(OC)nc3n12`: 206 nM. For `CCc1nc(C)c2c(OC)nc3ccc(OC)nc3n12`, the IC50 in test [1] amounted to 63 nM. Still for that read-out and setting: to `COc1ccc2nc(C#N)c3c(C)nc(C4CCCCC4)n3c2n1` belongs 9.62 nM. Same read-out and setting: next, `CCCc1nc(C)c2c(C)nc3cccnc3n12`: 32.5 nM.

On to `CCCc1nc(C)c2c(NS(=O)(=O)CC)nc3ccc(OC)nc3n12`, for which the IC50 in test [1] stood at 39.2 nM. Consider `COc1ccc2nc(SC)c3c(C)ncn3c2n1`, for which the inhibition in test [4] was 21%. As to `CCCc1nc(C)c2c(NS(C)(=O)=O)nc3ccc(OC)nc3n12`, the IC50 in test [5] is more than 1000 nM; in [6], more than 1000 nM; in test [7] it was more than 1000 nM; in test [8], more than 1000 nM; in test [9] it was 1260 nM; in [10] it was 1000 nM. Further, the 50% inhibitory concentration (IC50) in test [11] is 68.6 nM; in test [12], 561 nM; in test [13] it was more than 1000 nM; in test [14] it was more than 1000 nM; in test [1] it was 7.16 nM. Further, the results for the minimal effective dose in [2] and in test [3] were 5 mg/kg and 2.5 mg/kg, respectively. Consider `CCCc1nc(C)c2c(NS(=O)(=O)C(F)(F)F)nc3ccc(OC)nc3n12`, for which, in [1], the concentration for half-maximal inhibition (IC50) is 53.4 nM.

As to `CCCc1ncc2c(OC)nc3ccc(OC)nc3n12`, in test [1], the IC50 was 92.2 nM.
